Experimental data: ChEMBL document CHEMBL2346506, “Cytotoxicity and modulation of cancer-related signaling by (Z)- and (E)-3,4,3',5'-tetramethoxystilbene isolated from Eugenia rigida” (J Nat Prod, 2013)
pIC50: −log10 of the molar value. Activity calls are given as the source filed them. No cut-off for these calls is given here.

Assays:
SK-OV-3 [1] = assay: Cytotoxicity against human SKOV3 cells assessed as growth inhibition measured after 48 hrs by Neutral Red dye assay; settings: SK-OV-3, 48 h
HeLa [2] = assay: Cytotoxicity against human HeLa cells assessed as growth inhibition measured after 48 hrs by Neutral Red dye assay
Vero = assay: Cytotoxicity against african green monkey Vero cells assessed as growth inhibition measured after 48 hrs by Neutral Red dye assay; settings: Chlorocebus sabaeus
LLC-PK1 = assay: Cytotoxicity against pig LLC-PK1 cells assessed as growth inhibition measured after 48 hrs by Neutral Red dye assay; settings: Sus scrofa, LLC-PK1, 48 h
SK-MEL = assay: Cytotoxicity against human SK-MEL cells assessed as growth inhibition measured after 48 hrs by Neutral Red dye assay
KB = assay: Cytotoxicity against human KB cells assessed as growth inhibition measured after 48 hrs by Neutral Red dye assay
BT-549 = assay: Cytotoxicity against human BT549 cells assessed as growth inhibition measured after 48 hrs by Neutral Red dye assay; settings: BT-549, 48 h
HL-60 [3] = assay: Inhibition of PMA induced ROS generation in human HL60 cells assessed as inhibition of ROA mediated oxidation of DCFH; assay type: functional, cell-based
Method in brief: (§1)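 HL-60 cells (0.8 × 10⁶/mL) in RPMI-1640 with 10% FBS were pretreated 30 min with compound (0.4–100 μM). PMA (100 ng/mL) was then added for 30 min, followed by DCFH-DA (5 μg/mL) for 15 min. DCF fluorescence read at Ex 485 / Em 530 nm and compared with vehicle control. Trolox served as positive control.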

[4] = Inhibition of Hedgehog signaling pathway in human HeLa cells assessed as inhibition of PMA induced luciferase at 100 uM treated 30 mins before induction; assay type: cell-based
Method in brief: (§2)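 Reporter assay in cells transfected with pathway luciferase plasmids. Cells plated at 0.015 × 10⁶ per well in 10% FBS, switched after 24 h to DMEM with 1% FBS, then transfected. 24 h after transfection, compound (final 40, 60, 80 or 100 μM) was added, followed 30 min later by inducer (IL-6, TGF-β, wnt3a or PMA). Luciferase was read 4 or 6 h after induction (6 h for Notch, Wnt, Hedgehog). Value is the IC50 or the lowest concentration giving maximal 50–60% inhibition; two independent experiments.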

[5] = Inhibition of Notch signaling pathway in human HeLa cells assessed as inhibition of PMA induced luciferase at 100 uM treated 30 mins before induction; assay type: cell-based
Method in brief: as §2

[6] = Inhibition of E2F signaling pathway in human HeLa cells assessed as inhibition of PMA induced luciferase at 100 uM treated 30 mins before induction; assay type: cell-based
Method in brief: as §2

[7] = Inhibition of Ets signaling pathway in human HeLa cells assessed as inhibition of PMA induced luciferase at 100 uM treated 30 mins before induction; assay type: cell-based
Method in brief: as §2

HeLa [8] = assay: Inhibition of Stat3 signaling pathway in human HeLa cells assessed as inhibition of IL-6 induced luciferase at 100 uM treated 30 mins before induction; assay type: functional
Method in brief: as §2

[9] = Inhibition of NFkappaB signaling pathway in human HeLa cells assessed as inhibition of PMA induced luciferase at 100 uM treated 30 mins before induction; assay type: cell-based
Method in brief: as §2

[10] = Inhibition of AP1 signaling pathway in human HeLa cells assessed as inhibition of PMA induced luciferase at 100 uM treated 30 mins before induction; assay type: cell-based
Method in brief: as §2

[11] = target: Forkhead box protein O1 (Homo sapiens) (UniProt Q12778); assay: Inhibition of FoxO signaling pathway in human HeLa cells assessed as inhibition of luciferase at 100 uM […]; assay type: cell-based
Chain of Forkhead box protein O1 (Homo sapiens) (Q12778 whole entry): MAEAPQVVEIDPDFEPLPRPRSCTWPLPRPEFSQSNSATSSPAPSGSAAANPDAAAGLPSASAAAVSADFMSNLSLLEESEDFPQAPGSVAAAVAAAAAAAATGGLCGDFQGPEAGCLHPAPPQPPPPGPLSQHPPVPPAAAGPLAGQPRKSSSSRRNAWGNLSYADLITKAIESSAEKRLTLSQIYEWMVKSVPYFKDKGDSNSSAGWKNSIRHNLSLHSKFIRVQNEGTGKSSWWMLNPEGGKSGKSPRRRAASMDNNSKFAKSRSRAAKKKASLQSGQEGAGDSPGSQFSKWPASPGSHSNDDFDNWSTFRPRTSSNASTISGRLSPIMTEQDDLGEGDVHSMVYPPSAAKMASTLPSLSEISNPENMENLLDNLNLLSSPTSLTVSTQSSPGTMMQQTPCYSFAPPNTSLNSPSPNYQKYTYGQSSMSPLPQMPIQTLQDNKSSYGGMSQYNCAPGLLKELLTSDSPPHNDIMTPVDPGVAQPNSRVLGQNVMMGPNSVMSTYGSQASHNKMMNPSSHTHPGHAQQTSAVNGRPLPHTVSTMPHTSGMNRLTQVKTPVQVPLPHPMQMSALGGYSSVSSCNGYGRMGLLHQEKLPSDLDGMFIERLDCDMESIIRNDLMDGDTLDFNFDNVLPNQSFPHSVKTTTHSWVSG

[12] = target: Myc proto-oncogene protein (Homo sapiens) (UniProt P01106); assay: Inhibition of Myc signaling pathway in human HeLa cells assessed as inhibition of PMA induced luciferase at 100 uM treated 30 mins before induction; assay type: cell-based
Chain of Myc proto-oncogene protein (Homo sapiens) (P01106 whole entry): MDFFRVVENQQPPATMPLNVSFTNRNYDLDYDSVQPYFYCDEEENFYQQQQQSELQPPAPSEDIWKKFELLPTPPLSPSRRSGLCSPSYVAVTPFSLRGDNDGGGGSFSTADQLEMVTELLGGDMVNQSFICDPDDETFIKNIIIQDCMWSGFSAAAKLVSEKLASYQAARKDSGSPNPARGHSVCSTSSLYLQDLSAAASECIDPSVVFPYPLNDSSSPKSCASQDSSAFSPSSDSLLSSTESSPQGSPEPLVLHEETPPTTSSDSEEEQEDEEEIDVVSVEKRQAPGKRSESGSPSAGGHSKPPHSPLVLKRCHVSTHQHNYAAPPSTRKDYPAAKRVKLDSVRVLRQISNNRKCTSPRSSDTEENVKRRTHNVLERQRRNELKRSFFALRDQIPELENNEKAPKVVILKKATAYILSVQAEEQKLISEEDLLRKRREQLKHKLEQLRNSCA
Method in brief: as §2

[13] = target: T1, Nitric oxide synthase, inducible (Mus musculus, UniProt P29477); assay: Inhibition of iNOS in LPS-induced mouse RAW264.7 cells assessed as inhibition of […] at measured after 24 hrs; assay type: cell-based
T1 sequence (P29477 whole entry): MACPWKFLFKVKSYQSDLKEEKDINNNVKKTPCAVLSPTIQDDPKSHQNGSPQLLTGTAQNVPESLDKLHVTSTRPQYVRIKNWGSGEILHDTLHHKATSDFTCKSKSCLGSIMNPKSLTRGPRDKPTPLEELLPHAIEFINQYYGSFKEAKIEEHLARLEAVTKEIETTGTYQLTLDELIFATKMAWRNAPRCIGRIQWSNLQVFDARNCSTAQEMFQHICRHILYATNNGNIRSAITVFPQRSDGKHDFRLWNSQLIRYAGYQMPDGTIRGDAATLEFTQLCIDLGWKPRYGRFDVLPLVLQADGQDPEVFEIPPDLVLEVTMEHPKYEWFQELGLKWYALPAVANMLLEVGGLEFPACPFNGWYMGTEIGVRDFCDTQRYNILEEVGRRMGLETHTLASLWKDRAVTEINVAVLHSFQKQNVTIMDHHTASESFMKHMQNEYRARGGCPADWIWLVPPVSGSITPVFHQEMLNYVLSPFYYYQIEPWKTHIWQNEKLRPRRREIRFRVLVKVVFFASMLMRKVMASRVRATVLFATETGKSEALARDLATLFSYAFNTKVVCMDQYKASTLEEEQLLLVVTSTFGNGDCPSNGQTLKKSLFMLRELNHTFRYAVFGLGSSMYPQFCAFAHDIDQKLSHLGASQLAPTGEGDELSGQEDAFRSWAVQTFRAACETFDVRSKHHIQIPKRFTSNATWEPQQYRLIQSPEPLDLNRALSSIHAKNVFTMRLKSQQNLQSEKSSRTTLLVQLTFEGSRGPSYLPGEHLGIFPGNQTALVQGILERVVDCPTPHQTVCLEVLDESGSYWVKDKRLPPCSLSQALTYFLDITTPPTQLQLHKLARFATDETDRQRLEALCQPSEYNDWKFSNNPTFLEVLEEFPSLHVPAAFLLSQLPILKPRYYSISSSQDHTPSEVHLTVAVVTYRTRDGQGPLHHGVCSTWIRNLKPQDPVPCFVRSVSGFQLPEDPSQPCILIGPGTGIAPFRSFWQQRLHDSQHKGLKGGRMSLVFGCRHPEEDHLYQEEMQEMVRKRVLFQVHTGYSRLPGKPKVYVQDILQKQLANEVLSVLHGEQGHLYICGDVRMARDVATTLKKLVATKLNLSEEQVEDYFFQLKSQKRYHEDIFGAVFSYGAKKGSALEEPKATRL
Method in brief: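 Mouse RAW 264.7 macrophages were seeded at 50 000 cells/well and grown 24 h. They were pretreated with samples for 30 min, then stimulated with LPS at 5 μg/mL for 24 h. Nitrite in the supernatant was measured by Griess reagent, and inhibition was calculated against the vehicle control. IC50 came from dose–response curves, with cytotoxicity checked in parallel.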

[14] = Inhibition of Wnt signaling pathway in human HeLa cells assessed as inhibition of Wnt3a induced luciferase treated 30 mins before induction; assay type: cell-based
Method in brief: as §2

HeLa [15] = assay: Inhibition of smad3/4 signaling pathway in human HeLa cells assessed as inhibition of TGF-beta induced luciferase treated 30 mins before induction; assay type: functional, cell-based
Method in brief: as §2

SK-OV-3 [16] = assay: Cytotoxicity against human SKOV3 cells assessed as growth inhibition measured at 100 uM after 48 hrs by […] assay; assay type: functional, cell-based
[17] = Inhibition of NFkappaB signaling pathway in human HeLa cells assessed as inhibition of PMA induced luciferase treated 30 mins before induction; assay type: cell-based
Method in brief: as §2

[18] = Inhibition of Wnt signaling pathway in human HeLa cells assessed as measured as lowest concentration required 50 to 60 % inhibition of Wnt3a induced luciferase treated 30 mins before induction; assay type: cell-based
Method in brief: as §2

HeLa [19] = assay: Inhibition of smad3/4 signaling pathway in human HeLa cells assessed as measured as lowest concentration required 50 to 60 % inhibition of TGF-beta induced luciferase treated 30 mins before induction; assay type: functional
Method in brief: as §2

[20] = Inhibition of Ets signaling pathway in human HeLa cells assessed as inhibition of PMA induced luciferase treated 30 mins before induction; assay type: cell-based
Method in brief: as §2

[21] = Inhibition of Notch signaling pathway in human HeLa cells assessed as inhibition of PMA induced luciferase treated 30 mins before induction; assay type: cell-based
Method in brief: as §2

[22] = Inhibition of Notch signaling pathway in human HeLa cells assessed as measured as lowest concentration required 50 to 60 % inhibition of PMA induced luciferase treated 30 mins before induction; assay type: cell-based
Method in brief: as §2

HeLa [23] = assay: Inhibition of Stat3 signaling pathway in human HeLa cells assessed as measured as lowest concentration required 50 to 60 % inhibition of IL-6 induced luciferase treated 30 mins before induction; assay type: functional
Method in brief: as §2

[24] = Inhibition of AP1 signaling pathway in human HeLa cells assessed as inhibition of PMA induced luciferase treated 30 mins before induction; assay type: cell-based
Method in brief: as §2

[25] = Inhibition of AP1 signaling pathway in human HeLa cells assessed as measured as lowest concentration required 50 to 60 % inhibition of PMA induced luciferase treated 30 mins before induction; assay type: cell-based
Method in brief: as §2

HL-60 [26] = assay: Cytotoxicity against human HL60 cells assessed as growth inhibition measured after 48 hrs by XTT assay; assay type: functional, cell-based; settings: HL-60, 48 h
[27] = target: T2, Nitric oxide synthase, inducible (Mus musculus) (UniProt P29477); assay: Inhibition of iNOS in LPS-induced mouse RAW264.7 cells assessed as inhibition of […] up to 33.3 uM measured after 24 hrs; assay type: cell-based
T2 sequence (whole entry): T1 sequence (P29477 whole entry)
Method in brief: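 RAW 264.7 macrophages seeded at 50 000 per well and grown 24 h. Compound added 30 min before LPS (5 μg/mL), then cells incubated a further 24 h. Nitrite in the supernatant measured with Griess reagent relative to vehicle control. Parthenolide served as positive control; cytotoxicity checked in parallel.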

HL-60 [28] = assay: Inhibition of PMA induced ROS generation in human HL60 cells assessed as inhibition of ROA mediated oxidation of DCFH at 100 uM; assay type: functional, cell-based
Method in brief: as §1

HeLa [29] = assay: Inhibition of Stat3 signaling pathway in human HeLa cells assessed as inhibition of IL-6 induced luciferase treated 30 mins before induction; assay type: functional, cell-based
Method in brief: as §2

[30] = Inhibition of Ets signaling pathway in human HeLa cells assessed as measured as lowest concentration required 50 to 60 % inhibition of PMA induced luciferase treated 30 mins before induction; assay type: cell-based
Method in brief: as §2

[31] = target: Myc proto-oncogene protein (Homo sapiens) (UniProt P01106); assay: Inhibition of Myc signaling pathway in human HeLa cells assessed as measured as lowest concentration required 50 to 60 % inhibition of PMA induced luciferase treated 30 mins before induction; assay type: cell-based
Method in brief: as §2

[32] = Inhibition of NFkappaB signaling pathway in human HeLa cells assessed as measured as lowest concentration required 50 to 60 % inhibition of PMA induced luciferase treated 30 mins before induction; assay type: cell-based
Method in brief: as §2

COc1cccc2c1C(=O)c1c(O)c3c(c(O)c1C2=O)C[C@@](O)(C(=O)CO)C[C@@H]3O[C@H]1C[C@H](N)[C@H](O)[C@H](C)O1 [DOXORUBICIN]
pIC50 (SK-OV-3 [1]): 5.59
pIC50 (HeLa [2]): 5.41
pIC50 (Vero): < 5.04
pIC50 (LLC-PK1): 5.80
pIC50 (SK-MEL): 5.82
pIC50 (KB): 5.42
pIC50 (BT-549): 5.43

Cc1c(C)c2c(c(C)c1O)CCC(C)(C(=O)O)O2 (stereo not drawn) [TROLOX]
pIC50 (HL-60 [3]): 5.85

COc1ccc(/C=C/c2cc(OC)cc(OC)c2)cc1 [TRISMETHOXYRESVERATROL]
pIC50 (SK-OV-3 [1]): 4.26
inhibition [4]: inactive
inhibition [5]: inactive
pIC50 (HeLa [2]): 4.88
inhibition [6]: inactive
inhibition [7]: inactive
pIC50 (Vero): 4.57
inhibition (HeLa [8]): inactive
inhibition [9]: inactive
pIC50 (LLC-PK1): 4.70
pIC50 (SK-MEL): 4.91
pIC50 (KB): 4.75
inhibition [10]: inactive
pIC50 (BT-549): 4.81
inhibition [11]: inactive
inhibition [12]: inactive

C=C1C(=O)O[C@@H]2C3O[C@]3(C)CC/C=C(\C)CC[C@@H]12 (stereo partly drawn)
pIC50 [13]: 5.10

COc1cc(/C=C\c2ccc(OC)c(OC)c2)cc(OC)c1 [(Z)-3,4,3',5'-TETRAMETHOXYSTILBENE]
pIC50 [14]: 4.40
inhibition [4]: < 40%
pIC50 (HeLa [15]): 4.40
growth inhibition (GI) (SK-OV-3 [16]): inactive
pIC50 [17]: 4.10
MED [18]: 50 µM
MED (HeLa [19]): 55 µM
pIC50 [20]: 4.40
pIC50 [21]: 4.40
MED [22]: 40 µM
pIC50 (HeLa [2]): 5.44
inhibition [6]: < 40%
MED (HeLa [23]): 77 µM
pIC50 (Vero): < 4.48
pIC50 (LLC-PK1): 5.22
pIC50 (SK-MEL): 5.37
pIC50 [24]: 4.10
pIC50 (KB): 5.37
MED [25]: 80 µM
pIC50 (HL-60 [26]): 5.37
pIC50 (BT-549): 5.40
inhibition [27]: inactive
inhibition (HL-60 [28]): inactive
pIC50 (HeLa [29]): 4.30
MED [30]: 65 µM
inhibition [11]: < 40%
MED [31]: 65 µM
MED [32]: 80 µM
